Columns and labels:
[1] = Tmax in CD1 mouse at 30 mg/kg, po by HPLC coupled to tandem mass spectrometry; assay type: ADME, organism-based; details: in vivo
How it was run: (§1)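 Adult female CD-1 mice were dosed 10 mg/kg by iv injection or 30 mg/kg by oral gavage, with the compound in 100% saline. Blood samples were collected and drug content was measured by HPLC-tandem MS.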

[2] = AUC (0 to 2 hrs) in CD1 mouse at 30 mg/kg, po by HPLC coupled to tandem mass spectrometry; assay type: ADME, organism-based; design: dose 30 mg/kg, time < 2 hr, route oral; details: in vivo; how it was run: as §1
[3] = AUC (0 to infinity) in CD1 mouse at 10 mg/kg, iv by HPLC coupled to tandem mass spectrometry; assay type: ADME, organism-based; design: dose 10 mg/kg, route intravenous, time infinity; details: in vivo; how it was run: as §1
[4] = test system: Plasmodium berghei; assay: Antiplasmodial activity against Plasmodium berghei infected in Swiss Webster mouse assessed as mouse survival at 3 mg/kg, po dosed once daily for 4 consecutive days beginning 1 hr after initial infection and measured on day 10 post infection by Giemsa staining method; assay type: functional
How it was run: (§2)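 Female Swiss Webster mice (about 20 g) infected ip with 6 × 10^6 P. berghei-infected erythrocytes. Oral gavage once daily for 4 days, starting 1 h after infection. Vehicle PEG300/propylene glycol/water (55/25/20 by weight). Giemsa-smear parasitemia counted daily from day 4. Mice euthanised above 50% parasitemia. Survival followed to day 21, 5 mice per dose, chloroquine 30 mg/kg as reference.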

[5] = test system: Mus musculus; assay: Cmax in CD1 mouse assessed as 5-(1-hydroxy-1,3-dihydrobenzo[c][1,2]oxaborol-6-yloxy)pyrazine-2-carboxylic acid level at 5 mg/kg, po by HPLC coupled to tandem mass spectrometry; assay type: ADME, organism-based; design: dose 5 mg/kg, route oral; details: in vivo
How it was run: (§3)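 The parent ester was given to adult female CD-1 mice at 5 mg/kg, iv or by oral gavage, in PEG 400/dimethylacetamide/water (45/10/45, pH 5.8). Blood was sampled, and the acid formed from the ester in vivo was quantified by HPLC-tandem MS to derive its PK parameters.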

[6] = test system: Mus musculus; assay: Terminal half life in CD1 mouse assessed as 5-(1-hydroxy-1,3-dihydrobenzo[c][1,2]oxaborol-6-yloxy)pyrazine-2-carboxylic acid level at 5 mg/kg, po by HPLC coupled to tandem mass spectrometry; assay type: ADME, organism-based; details: in vivo; how it was run: as §3
[7] = test system: Mus musculus; assay: Oral bioavailability in CD1 mouse assessed as 5-(1-hydroxy-1,3-dihydrobenzo[c][1,2]oxaborol-6-yloxy)pyrazine-2-carboxylic acid level at 5 mg/kg by HPLC coupled to tandem mass spectrometry; assay type: ADME, organism-based; details: in vivo; how it was run: as §3
[8] = test system: Plasmodium berghei; assay: Antiplasmodial activity against Plasmodium berghei infected in Swiss Webster mouse assessed as mouse survival at 100 mg/kg, po dosed once daily for 4 consecutive days beginning 1 hr after initial infection and measured on day 14 post infection by Giemsa staining method; assay type: functional; how it was run: as §2
[9] = test system: Plasmodium berghei; assay: Antiplasmodial activity against Plasmodium berghei infected in Swiss Webster mouse assessed as mouse survival at 100 mg/kg, po dosed once daily for 4 consecutive days beginning 1 hr after initial infection and measured on day 15 post infection by Giemsa staining method; assay type: functional; how it was run: as §2
[10] = test system: Plasmodium berghei; assay: Antiplasmodial activity against Plasmodium berghei infected in Swiss Webster mouse assessed as mouse survival at 100 mg/kg, po dosed once daily for 4 consecutive days beginning 1 hr after initial infection and measured on day 16 to 19 post infection by Giemsa staining method; assay type: functional; how it was run: as §2
[11] = test system: Plasmodium berghei; assay: Antiplasmodial activity against Plasmodium berghei infected in Swiss Webster mouse assessed as mouse survival at 200 mg/kg, po dosed once daily for 4 consecutive days beginning 1 hr after initial infection and measured on day 4 post infection by Giemsa staining method; assay type: functional; how it was run: as §2
[12] = test system: Plasmodium berghei; assay: Antiplasmodial activity against Plasmodium berghei infected in Swiss Webster mouse assessed as mouse survival at 200 mg/kg, po dosed once daily for 4 consecutive days beginning 1 hr after initial infection and measured on day 6 post infection by Giemsa staining method; assay type: functional; how it was run: as §2
[13] = test system: Plasmodium berghei; assay: Antiplasmodial activity against Plasmodium berghei infected in Swiss Webster mouse assessed as mouse survival at 200 mg/kg, po dosed once daily for 4 consecutive days beginning 1 hr after initial infection and measured on day 7 post infection by Giemsa staining method; assay type: functional; how it was run: as §2
[14] = test system: Plasmodium berghei; assay: Antiplasmodial activity against Plasmodium berghei infected in Swiss Webster mouse assessed as mouse survival at 200 mg/kg, po dosed once daily for 4 consecutive days beginning 1 hr after initial infection and measured on day 9 post infection by Giemsa staining method; assay type: functional; how it was run: as §2
[15] = test system: Plasmodium berghei; assay: Antiplasmodial activity against Plasmodium berghei infected in Swiss Webster mouse assessed as mouse survival at 200 mg/kg, po dosed once daily for 4 consecutive days beginning 1 hr after initial infection and measured on day 10 post infection by Giemsa staining method; assay type: functional; how it was run: as §2
[16] = Stability in mouse liver microsomes assessed as compound remaining at 1 uM incubated for 1 hr in absence of NADPH by LC/MS/MS method; assay type: ADME
How it was run: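 Compound at 1 μM final (from a 1 mg/mL DMSO stock) was incubated with mouse or human liver microsomes (0.5 mg/mL protein) in 100 mM potassium phosphate, pH 7.4, at 37 °C with shaking, with or without 1 mM NADPH. Samples were taken over 0–120 min and tested in duplicate. Reactions were quenched with cold acetonitrile plus internal standard and analyzed by LC/MS/MS.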

With `O=C(O)c1cnc(Oc2ccc3c(c2)B(O)OC3)cn1` the Tmax [1] was 15 min, the AUC(0-t) at 2 h [2] was 8.62 µg·h/mL and the AUC(0-inf) [3] was 4.3 µg·h/mL.
With `COC(=O)c1cnc(Oc2ccc3c(c2)B(O)OC3)cn1` the survival at 3 mg/kg [4] was 40%, the Cmax [5] was 0.92 µg/mL and the “beta t1/2” value [6] was 90 min. It also gave an F [7] of 29%, a survival at 100 mg/kg [8] of 40% and a survival at 100 mg/kg [9] of 40%. The survival at 100 mg/kg [10] was 20%.
`NC(=O)c1cnc(Oc2ccc3c(c2)B(O)OC3)cn1` showed a survival at 200 mg/kg [11] of 100%, a survival at 200 mg/kg [12] of 100% and a survival at 200 mg/kg [13] of 100%. The survival at 200 mg/kg [14] was 40%, the survival at 200 mg/kg [15] was 0% and the Stability [16] was 100%.

Source: ChEMBL document CHEMBL3580633, “Benzoxaborole antimalarial agents. Part 4. Discovery of potent 6-(2-(alkoxycarbonyl)pyrazinyl-5-oxy)-1,3-dihydro-1-hydroxy-2,1-benzoxaboroles” (J Med Chem, 2015)
